Scp1 inh: blocks human Scp-1 phosphatase activity. Q9GZU7. Recombinant Scp1, phosphopeptide, malachite green phosphate absorbance. inhibition, % at 20 µM. 340,000 tested, 0.88% active;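 active = inhibition above about 50% at 20 µM, limit read from the data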;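 note: plate controls were DMSO wells with enzyme for no effect and wells lacking enzyme for full effect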
Target sequence (Q9GZU7 76-261 limits assumed): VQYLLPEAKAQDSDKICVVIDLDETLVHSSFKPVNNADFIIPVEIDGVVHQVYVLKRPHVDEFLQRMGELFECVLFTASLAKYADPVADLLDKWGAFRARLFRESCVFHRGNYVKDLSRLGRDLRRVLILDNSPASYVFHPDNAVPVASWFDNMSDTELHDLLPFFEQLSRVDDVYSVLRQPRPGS
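Test system – truncated SCP-1 phosphatase (76-261aa) · Reagent – Phosphorylated 17-residue peptide substrate · Incubation – 45 min room-temperature reaction, 5 min colour, 30 min stabiliser · Detection – colorimetric phosphate reagent with accelerator and stabiliser, absorbance at 630 nm · Measure – % inhibition at 20 µM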
STEP block: inhibitors of human striatal-enriched phosphatase STEP. P54829. recombinant STEP, OMFP fluorogenic substrate, fluorescence. inhibition, % at 20 µM. 360,000 tested, 0.25% active. AID 588621;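 active = inhibition at 20 µM, scaled per plate between control wells, above about 37%, limit read from the data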;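 note: 0% = DMSO with enzyme and substrate and 100% = substrate only without enzyme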
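System: STEP phosphatase, cell-free reaction; Buffer or medium: Bis-Tris pH 6.0 buffer with DTT, detergent; Incubation: 20 min at room temperature, dark; Measured by: fluorescence, 480/540 nm.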
DNMT1 block: inhibitors of human DNMT1; P26358; DNMT1 molecular beacon, Hinp1I cleavage, fluorescence; inhibition (reported as % activation of signal), % at 10 µM; 360,000 tested, 0.83% active; AID 588458; in the data active = inhibition above about 50%
SUMO1 PPI mod: SUMO1-SIM interaction modulation; SUMO1 binding to a labelled peptide, TR-FRET, 1 h; 360,000 tested, 0.33% active; inhibition, % at 20 µM; P63165; in the data active = inhibition above about 37%
Target sequence (P63165 whole entry, looked up): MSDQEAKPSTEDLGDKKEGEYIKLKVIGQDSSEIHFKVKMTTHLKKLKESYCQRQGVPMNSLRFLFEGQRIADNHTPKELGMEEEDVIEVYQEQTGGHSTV
LMPTP block: blocks human LMPTP phosphatase; P24666; recombinant LMPTP-A, OMFP fluorogenic substrate, fluorescence intensity; inhibition, % at 20 µM; 360,000 tested, 0.22% active; AID 651560;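 active = compounds that cut the enzyme signal by at least half of the control window in the single-dose screen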;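 note: plate controls were DMSO wells with enzyme plus substrate for no effect and substrate without enzyme for full effect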
Target sequence (P24666 whole entry, looked up): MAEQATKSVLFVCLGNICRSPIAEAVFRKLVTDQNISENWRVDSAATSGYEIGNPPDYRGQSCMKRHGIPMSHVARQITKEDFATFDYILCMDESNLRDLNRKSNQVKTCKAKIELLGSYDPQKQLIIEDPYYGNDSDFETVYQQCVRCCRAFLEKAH
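Assay system: LMPTP-A enzyme. Input: 0.625 nM LMPTP-A final. Probe or stimulus: 400 µM OMFP. Compound dosing: single 20 µM dose. Schedule: 50 min dark incubation at room temperature. Detection: fluorescence intensity of OMFP turnover product. Read-out: percent inhibition versus substrate-only and uninhibited controls. Benchmarks: no-enzyme low control, uninhibited high control.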
Numbers without * were called inactive; i = inactive; · = not tested or not shown; + = active, no number. Most compounds without a hit are left out; they make up all but 1.7% or so of the library.

SMILES | Scp1 inh | STEP block | DNMT1 block | SUMO1 PPI mod | LMPTP block
Oc1ccc(N=Cc2ccc(O)c(O)c2)cc1 | 3 | 10 | 65* | 51* | 14
CCc1ccc(/C=C2\SC(=S)N(CCCC(=O)Nc3ccc(C(=O)O)cc3)C2=O)cc1 | 9 | 16 | 1 | -24 | 64*
O=C(CN1C(=O)/C(=C2\SC(=S)N(CCS(=O)(=O)O)C2=O)c2ccccc21)Nc1cccc(Br)c1 | 101* | 98* | 14 | 17 | 83*
CN(C)/C=C1\C(=O)Nc2ccccc21 | -4 | -4 | -1 | -8 | -1
Cc1nc2sc3c(c2c(=O)[nH]1)CCC3 | 0 | -2 | 0 | 0 | -3
CCCc1cc(=O)n(-c2nc3ccccc3s2)[nH]1 | -2 | -4 | -2 | -2 | 0
O=C(N=Nc1c(O)[nH]c2ccccc12)c1cccc(S(=O)(=O)N2CCCCC2)c1 | 13 | -1 | 6 | -2 | 9
CN(C(=O)C1CCC(=O)N(C2CC2)C1)C1CCCCC1 (stereo unspecified) | -13 | 1 | 0 | 3 | 0
CCN1/C(=C/c2ccc3cc(C)ccc3[n+]2C)Sc2ccc3sccc3c21 | 45 | 17 | -17 | 24 | 77*
COc1cccc(-c2nnc3n2N=C(c2cccc(Br)c2)CS3)c1 | -5 | -1 | 29 | 49* | -3
COc1ccc(OC)c(-c2c3cc(O)c(=O)cc-3oc3cc(O)c(O)cc23)c1 | 68* | 16 | 150* | 25 | 78*
COc1ccc(CN2C(=O)C(CC(=O)NCCc3ccccn3)CC(C(=O)N(C)C)=C2C)cc1 (stereo unspecified) | · | -2 | 2 | 2 | -4
CCOc1ccc(NC(=O)CN(C)C(=O)C2=COCCO2)cc1OCC | 5 | 1 | 1 | 4 | 0
CCCCN(C(=O)c1cc(-c2ccco2)nc2ccccc12)c1c(N)n(CCC)c(=O)[nH]c1=O | 61* | 6 | 53* | 3 | 9
Cc1csc2nc(O)c(C(=O)NCc3ccc4c(c3)OCO4)c(=O)n12 | -5 | 1 | 0 | 7 | 53*
O=C(Nc1c2ccccc2nc2ccccc12)C(Cl)(Cl)Cl | 3 | 3 | 51* | -9 | 11
O=C(NCCCc1ccccc1)c1ccc([N+](=O)[O-])cc1Cl | 0 | -2 | -1 | -34 | 0
CCCCCCCCN1C(=O)[C@H](CC(=O)N2CCCCC2)C[C@@]2(C(=O)OCC)CCCC=C12 | · | · | · | 8 | 2
C#CCOc1nc(Nc2cccc([N+](=O)[O-])c2)nc(OCC#C)n1 | -5 | -2 | 0 | 46* | 1
COc1ccc(NC(=O)c2cc(-c3ccco3)nc3ccccc23)cc1 | 45 | 8 | 12 | -1 | 3
COC(=O)c1ccc2c(c1)C(C)(C)C(/C=C/c1ccc(OC)c(OC)c1OC)=[N+]2C | 96* | -6 | -1 | 0 | -2
CCN(C[C@H]1N[C@@](CC)(C(=O)OC)[C@H]2C(=O)N(C)C(=O)[C@@H]12)C(=O)NC(C)C | -8 | -3 | 6 | -1 | -2
CC1(C)Cc2c(sc(NC(=O)COc3cccc4ccccc34)c2C#N)C(C)(C)N1 | -11 | 69* | 26 | -43 | 4
O=C(Cn1c(=O)oc2ccccc21)Nc1ccc(Br)cc1 | -2 | 1 | 2 | 6 | 1
CCOc1ccc(/C=C2\CCCc3c2nc2ccccc2c3C(=O)O)cc1OC | · | -78 | 78* | -19 | -6
SMILES | Scp1 inh | STEP block | DNMT1 block | SUMO1 PPI mod | LMPTP block
CC(Nc1nc(N2CCNCC2)nc2ccccc12)c1ccccc1 (stereo unspecified) | 5 | 7 | -12 | 0 | 85*
O=C(O)c1cccc(Oc2ccc(C(=O)O)c([N+](=O)[O-])c2)c1 | -8 | 2 | -1 | -3 | 0
Nc1nc(SCC(=O)c2cc3ccccc3o2)n[nH]1 | -3 | -5 | -4 | 40* | 1
COc1ccc2c(c1)c1nc3ccccc3nc1n2CCn1c(=O)oc2ccccc21 | 3 | -3 | 2 | -2 | -1
O=C(O)CCNc1ccc(NCCC(=O)O)c2c1C(=O)c1ccccc1C2=O | 86* | 96* | 97* | 60* | 72*
Cc1ccc(S(=O)(=O)N2CCOCC2)cc1C(=O)OCC(=O)Nc1ccc2[nH]c(=O)[nH]c2c1 | 1 | -1 | 2 | 82* | 2
O=C(O)C1Nc2c(O)cccc2C2C=CCC12 (stereo unspecified) | 71* | 16 | 103* | 26 | 74*
CCn1cnnc1SCC(=O)Nc1ccccc1C(=O)NC1CC1 | -3 | 0 | -1 | -1 | 1
COc1cc(CC(NC(C)=O)C(=O)NC2CCN(c3nc(C)cc(C)c3C#N)CC2)cc(OC)c1 (stereo unspecified) | 3 | -1 | 13 | 42* | -1
CCOC(=O)c1c(S(=O)(=O)Nc2ccccc2OCC)c(C)n(C)c1C | -11 | 0 | 10 | 5 | -1
Cc1cccc(OCCOCCN2CCNCC2)c1C | 0 | -2 | 17 | -2 | -3
O=C(N/N=C/c1cccc([N+](=O)[O-])c1)c1cccc(Br)c1 | -7 | -3 | -2 | 4 | 0
COC(=O)c1ccc(OCC(=O)Nc2nn(-c3ccccc3)nc2C(N)=O)cc1 | 2 | -2 | -27 | 50* | -2
Cc1ccc(NC(=O)Cn2c(O)c(N=NC(N)=O)c3ccccc32)cc1 | -8 | -3 | 1 | -29 | -1
CC(=O)Oc1ccc2c(c1)Oc1cc(OC(C)=O)ccc1C21OC(=O)c2ccccc21 | -5 | -6 | + | i | -1
CN1Cc2sc(NC(=S)NC(=O)c3ccccc3)c(C#N)c2CC1(C)C | 3 | · | · | · | ·
O=C(N/N=C/c1c(O)ccc2ccccc12)c1ccc(Br)o1 | 99* | 77* | 41 | 27 | 64*
N#Cc1c(N2CCN(c3ccc(F)cc3)CC2)nc(N)c2c(N)nc3c(c12)CC(=O)N3C1CC1 | -2 | 9 | -21 | 18 | 4
COc1cccc(NC(=O)CN(C)C(=O)[C@@H]2CCCN2C(=O)c2cccs2)c1 | -9 | 1 | 1 | 4 | 0
CCOC(=O)C1=C(C)c2ccccc2N(C(=O)OC)C1(C)C(=O)OCC (stereo unspecified) | 98* | 2 | 12 | 3 | 1
COc1cc2c(ccc3cc(OC)c(OC)c(O)c32)cc1O | 69* | 53* | 85* | 34 | 62*
CC(N)c1csc(Nc2nccc(C(F)(F)F)n2)n1 (stereo unspecified) | · | -1 | -2 | -2 | -1
CC(C)(C)n1nnnc1C(c1ccccc1)N1CCN(c2ncc(C(F)(F)F)cc2Cl)CC1 (stereo unspecified) | · | · | · | 3 | 3
COc1ccc(/C=C2\SC(=S)N(c3cccnc3)C2=O)cc1 | -6 | -1 | 2 | 0 | 2
N/C(=N\NC(=O)c1ccc(F)cc1)c1cc2ccccc2oc1=O | -1 | -1 | -1 | -9 | -1
CC[n+]1c(/C=C/c2c[nH]c3ccccc23)ccc2cc(C)ccc21 | 68* | · | · | · | ·
